Measurements taken from ChEMBL document CHEMBL3588823, “Design, synthesis and biological evaluation of novel 5-oxo-2-thioxoimidazolidine derivatives as potent androgen receptor antagonists” (Eur J Med Chem, 2015).

Tested on: LNCaP
Assay: Antiproliferative activity against human LNCAP cells after 3 days
Type: functional, cell-based
Settings: Homo sapiens, LNCaP, 72 h; read-out: IC50
Outline: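 LNCaP cells seeded at 10,000 per well in RPMI 1640 with 10% charcoal-stripped serum and 1% AAS, then held 3 days at 37 °C. Medium was then replaced with serial compound dilutions, either without DHT (agonism mode) or with DHT (antagonism mode).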

**Q.** With `CNC(=O)c1ccc(NC(=S)Nc2ccc(C#N)c(C(F)(F)F)c2)cc1F` as the compound, how does the IC50 read?
**A.** The IC50 was greater than 10000 nM.

**Q.** For `CNC(=O)c1ccc(N2C(=S)N(c3ccc(C#N)c(C(F)(F)F)c3)C(=O)[C@]23CCOC3)cc1F`, which IC50 is on record?
**A.** Its IC50 is 79.2 nM.

**Q.** For `CNC(=O)c1ccc(N2C(=S)N(c3ccc(C#N)c(C(F)(F)F)c3)C(=O)[C@@]23CCOC3)cc1F`, which IC50 is on record?
**A.** The IC50 was 2000 nM.

Biological target: T1, Androgen receptor (Homo sapiens, UniProt P10275)
T1 sequence (P10275 whole entry): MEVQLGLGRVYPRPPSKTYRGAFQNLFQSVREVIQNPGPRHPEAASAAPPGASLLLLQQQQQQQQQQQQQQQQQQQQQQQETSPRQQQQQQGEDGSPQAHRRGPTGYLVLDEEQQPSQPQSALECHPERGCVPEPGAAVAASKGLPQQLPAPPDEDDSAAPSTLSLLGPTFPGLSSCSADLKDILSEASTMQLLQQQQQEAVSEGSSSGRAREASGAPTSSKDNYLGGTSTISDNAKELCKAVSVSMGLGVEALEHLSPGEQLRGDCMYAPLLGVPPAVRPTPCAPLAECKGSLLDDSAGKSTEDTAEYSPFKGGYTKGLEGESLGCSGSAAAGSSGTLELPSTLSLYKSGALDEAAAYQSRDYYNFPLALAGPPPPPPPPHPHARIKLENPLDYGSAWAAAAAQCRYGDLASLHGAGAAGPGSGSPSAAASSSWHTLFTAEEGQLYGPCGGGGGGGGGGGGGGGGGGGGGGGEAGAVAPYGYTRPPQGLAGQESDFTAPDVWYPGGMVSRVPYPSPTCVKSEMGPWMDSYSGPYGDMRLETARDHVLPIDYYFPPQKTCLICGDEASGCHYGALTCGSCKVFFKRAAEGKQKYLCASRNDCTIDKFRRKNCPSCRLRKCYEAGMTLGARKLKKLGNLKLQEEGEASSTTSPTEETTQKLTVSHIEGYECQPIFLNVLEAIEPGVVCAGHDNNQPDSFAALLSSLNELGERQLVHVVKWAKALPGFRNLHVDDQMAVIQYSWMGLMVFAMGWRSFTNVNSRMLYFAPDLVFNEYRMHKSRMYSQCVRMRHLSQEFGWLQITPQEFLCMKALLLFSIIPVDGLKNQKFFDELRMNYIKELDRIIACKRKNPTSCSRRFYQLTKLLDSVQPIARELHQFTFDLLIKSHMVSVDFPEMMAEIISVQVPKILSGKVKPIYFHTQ
Assay: Antagonist activity at androgen receptor (unknown origin)
Settings: not given

**Q.** For `CNC(=O)c1ccc(N2C(=S)N(c3ccc(C#N)c(C(F)(F)F)c3)C(=O)[C@]23CCOC3)cc1F`, which Ki is on record?
**A.** Its Ki is 18.4 nM.

**Q.** With `CNC(=O)c1ccc(N2C(=S)N(c3ccc(C#N)c(C(F)(F)F)c3)C(=O)[C@@]23CCOC3)cc1F` as the compound, how does the Ki read?
**A.** Its Ki is 215 nM.

Tested on: Rattus norvegicus
Assay: Half life in rat at 5 mg/kg, po
Type: ADME, organism-based
Settings: in vivo
Outline: (§1)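 Rats (n = 3) were given a single 5 mg/kg oral dose in 0.5% HPMC. Blood was taken into EDTA tubes at 15 and 30 min and 1, 2, 4, 8 and 24 h. Plasma was obtained by centrifugation and proteins were precipitated with acetonitrile. Bioavailability was calculated against a 1 mg/kg iv dose.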

**Q.** For `CNC(=O)c1ccc(N2C(=S)N(c3ccc(C#N)c(C(F)(F)F)c3)C(=O)[C@]23CCOC3)cc1F`, which t1/2 is on record?
**A.** The t1/2 was 5.2 h.

Tested on: Rattus norvegicus
Assay: Half life in rat at 1 mg/kg, iv
Type: ADME, organism-based
Settings: in vivo
Outline: (§2)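 Rats (n = 3) were given a single 1 mg/kg iv dose in 20% hydroxypropyl-β-cyclodextrin. Blood was taken into EDTA tubes at 5, 15 and 30 min and 1, 2, 4, 8 and 24 h. Plasma was obtained by centrifugation and proteins were precipitated with acetonitrile before analysis.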

**Q.** For `CNC(=O)c1ccc(N2C(=S)N(c3ccc(C#N)c(C(F)(F)F)c3)C(=O)[C@]23CCOC3)cc1F`, which t1/2 is on record?
**A.** Its t1/2 is 4.1 h.

Tested on: Rattus norvegicus
Assay: Tmax in rat at 5 mg/kg, po
Type: ADME, organism-based
Settings: in vivo
Outline: as §1

**Q.** For `CNC(=O)c1ccc(N2C(=S)N(c3ccc(C#N)c(C(F)(F)F)c3)C(=O)[C@]23CCOC3)cc1F`, which Tmax is on record?
**A.** The Tmax was 2 h.

Tested on: not listed separately
Assay: Tmax in rat at 1 mg/kg, iv
Type: ADME, organism-based
Settings: in vivo
Outline: as §2

**Q.** With `CNC(=O)c1ccc(N2C(=S)N(c3ccc(C#N)c(C(F)(F)F)c3)C(=O)[C@]23CCOC3)cc1F` as the compound, how does the Tmax read?
**A.** The Tmax was 4.98 min.

Tested on: Rattus norvegicus
Assay: Cmax in rat at 5 mg/kg, po
Type: ADME, organism-based
Parameters: dose 5 mg/kg, route oral
Settings: in vivo
Outline: as §1

**Q.** Which Cmax does the source give for `CNC(=O)c1ccc(N2C(=S)N(c3ccc(C#N)c(C(F)(F)F)c3)C(=O)[C@]23CCOC3)cc1F` here?
**A.** The Cmax was 1062 ng/mL.

Tested on: Rattus norvegicus
Assay: Cmax in rat at 1 mg/kg, iv
Type: ADME, organism-based
Parameters: dose 1 mg/kg, route intravenous
Settings: in vivo
Outline: as §2

**Q.** Which Cmax does the source give for `CNC(=O)c1ccc(N2C(=S)N(c3ccc(C#N)c(C(F)(F)F)c3)C(=O)[C@]23CCOC3)cc1F` here?
**A.** The Cmax was 531 ng/mL.

Tested on: not listed separately
Assay: AUC (0 to time) in rat at 5 mg/kg, po
Type: ADME, organism-based
Settings: in vivo
Outline: (§3)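 Rats (n = 3) received a single 5 mg/kg oral dose in 0.5% HPMC. EDTA blood samples were taken at 15 and 30 min and at 1, 2, 4, 8 and 24 h. Plasma was obtained by centrifugation, mixed with acetonitrile:H2O (1:1 v/v) and precipitated with acetonitrile.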

**Q.** With `CNC(=O)c1ccc(N2C(=S)N(c3ccc(C#N)c(C(F)(F)F)c3)C(=O)[C@]23CCOC3)cc1F` as the compound, how does the AUC read?
**A.** The AUC was 13000 ng·h/mL.

Tested on: not listed separately
Assay: AUC (0 to time) in rat at 1 mg/kg, iv
Type: ADME, organism-based
Settings: in vivo
Outline: (§4)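 Rats (n = 3) given a single 1 mg/kg iv dose in 20% HP-b-CD. Blood was drawn into EDTA tubes at 5, 15 and 30 min and at 1, 2, 4, 8 and 24 h. Plasma was separated by centrifugation, mixed with acetonitrile:H2O (1:1 v/v) and protein-precipitated with acetonitrile.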

**Q.** With `CNC(=O)c1ccc(N2C(=S)N(c3ccc(C#N)c(C(F)(F)F)c3)C(=O)[C@]23CCOC3)cc1F` as the compound, how does the AUC read?
**A.** The AUC was 2570 ng·h/mL.

Tested on: Rattus norvegicus
Assay: AUC (0 to infinity) in rat at 5 mg/kg, po
Type: ADME, organism-based
Parameters: dose 5 mg/kg, route oral, time infinity
Settings: in vivo
Outline: as §3

**Q.** For `CNC(=O)c1ccc(N2C(=S)N(c3ccc(C#N)c(C(F)(F)F)c3)C(=O)[C@]23CCOC3)cc1F`, which AUC is on record?
**A.** The AUC was 13105 ng·h/mL.

Tested on: not listed separately
Assay: AUC (0 to infinity) in rat at 1 mg/kg, iv
Type: ADME, organism-based
Parameters: dose 1 mg/kg, route intravenous, time infinity
Settings: in vivo
Outline: as §4

**Q.** Which AUC(0-inf) does the source give for `CNC(=O)c1ccc(N2C(=S)N(c3ccc(C#N)c(C(F)(F)F)c3)C(=O)[C@]23CCOC3)cc1F` here?
**A.** Its AUC(0-inf) is 2620 ng·h/mL.

Tested on: not listed separately
Assay: Volume of distribution in rat at 1 mg/kg, iv
Type: ADME, organism-based
Settings: in vivo
Outline: as §2

**Q.** Which Vd does the source give for `CNC(=O)c1ccc(N2C(=S)N(c3ccc(C#N)c(C(F)(F)F)c3)C(=O)[C@]23CCOC3)cc1F` here?
**A.** The Vd was 2.3 L/kg.

Tested on: not listed separately
Assay: Clearance in rat at 1 mg/kg, iv
Type: ADME, organism-based
Settings: in vivo
Outline: as §2

**Q.** With `CNC(=O)c1ccc(N2C(=S)N(c3ccc(C#N)c(C(F)(F)F)c3)C(=O)[C@]23CCOC3)cc1F` as the compound, how does the clearance read?
**A.** Its clearance is 6.67 mL/min/kg.

Tested on: not listed separately
Assay: MRT (last) in rat at 5 mg/kg, po
Type: ADME, organism-based
Settings: in vivo
Outline: as §1

**Q.** For `CNC(=O)c1ccc(N2C(=S)N(c3ccc(C#N)c(C(F)(F)F)c3)C(=O)[C@]23CCOC3)cc1F`, which MRT last is on record?
**A.** The MRT last was 6.9 h.

Tested on: not listed separately
Assay: MRT (last) in rat at 1 mg/kg, iv
Type: ADME, organism-based
Settings: in vivo
Outline: as §2

**Q.** For `CNC(=O)c1ccc(N2C(=S)N(c3ccc(C#N)c(C(F)(F)F)c3)C(=O)[C@]23CCOC3)cc1F`, which MRT last is on record?
**A.** The MRT last was 4.8 h.

Tested on: not listed separately
Assay: MRT (INF) in rat at 5 mg/kg, po
Type: ADME, organism-based
Settings: in vivo
Outline: as §1

**Q.** For `CNC(=O)c1ccc(N2C(=S)N(c3ccc(C#N)c(C(F)(F)F)c3)C(=O)[C@]23CCOC3)cc1F`, which MRT inf is on record?
**A.** Its MRT inf is 7.2 h.

Tested on: Rattus norvegicus
Assay: MRT (INF) in rat at 1 mg/kg, iv
Type: ADME, organism-based
Settings: in vivo
Outline: as §2

**Q.** With `CNC(=O)c1ccc(N2C(=S)N(c3ccc(C#N)c(C(F)(F)F)c3)C(=O)[C@]23CCOC3)cc1F` as the compound, how does the MRT read?
**A.** The MRT was 5.3 h.

Tested on: not listed separately
Assay: Oral bioavailability in rat at 5 mg/kg
Type: ADME, organism-based
Settings: in vivo
Outline: as §1

**Q.** With `CNC(=O)c1ccc(N2C(=S)N(c3ccc(C#N)c(C(F)(F)F)c3)C(=O)[C@]23CCOC3)cc1F` as the compound, how does the bioavailability read?
**A.** The bioavailability was 100%.
